# In ChEMBL document CHEMBL1671657, “MurF inhibitors with antibacterial activity: effect on muropeptide levels” (Antimicrob Agents Chemother, 2009):
# The source made the active and inactive calls. The calls are words filed in the database; no cut-off is given here.
# Tests used:
# [1] = Inhibition of Escherichia coli MurF
# Escherichia coli [2] = experiment: Antimicrobial activity against LPS-deffective Escherichia coli OC2530 by broth microdilution method; format: functional
# Method in brief: (§1)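 MICs by CLSI broth microdilution. Where polymyxin B nonapeptide was included, it was present at 2 μg/ml alongside the test compound.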
# Escherichia coli [3] = experiment: Antimicrobial activity against Escherichia coli OC2605 by broth microdilution method; format: functional
# Method in brief: (§2)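 CLSI broth microdilution MIC; strains from the sponsor's in-house collection.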
# Escherichia coli [4] = experiment: Antimicrobial activity against Escherichia coli OC9040 by broth microdilution method; format: functional; method in brief: as §1
# Escherichia coli [5] = experiment: Antimicrobial activity against Escherichia coli ATCC 25922 by broth microdilution method; format: functional; method in brief: as §1
# Enterococcus faecalis [6] = experiment: Antimicrobial activity against Enterococcus faecalis ATCC 29212 by broth microdilution method; format: functional; method in brief: as §1
# Enterococcus faecium [7] = experiment: Antimicrobial activity against Enterococcus faecium OC3312 by broth microdilution method; format: functional; method in brief: as §1
# Staphylococcus aureus [8] = experiment: Antimicrobial activity against Staphylococcus aureus ATCC 29213 by broth microdilution method; format: functional; method in brief: as §1
# Staphylococcus aureus [9] = experiment: Antimicrobial activity against methicillin-resistant Staphylococcus aureus OC3726 by broth microdilution method; format: functional; method in brief: as §2
# Staphylococcus aureus [10] = experiment: Antimicrobial activity against methicillin-resistant Staphylococcus aureus OC2878 by broth microdilution method; format: functional; method in brief: as §2
# Staphylococcus aureus [11] = experiment: Antimicrobial activity against Staphylococcus aureus OC4172 by broth microdilution method; format: functional; method in brief: as §1
# Escherichia coli [12] = experiment: Antimicrobial activity against LPS-deffective Escherichia coli OC2530 by broth microdilution method in presence of polymyxin B nonapeptide; format: functional; method in brief: as §1
# Escherichia coli [13] = experiment: Antimicrobial activity against Escherichia coli OC2605 by broth microdilution method in presence of polymyxin B nonapeptide; format: functional; method in brief: as §1
# Escherichia coli [14] = experiment: Antimicrobial activity against Escherichia coli OC9040 by broth microdilution method in presence of polymyxin B nonapeptide; format: functional; method in brief: as §1
# Escherichia coli [15] = experiment: Antimicrobial activity against Escherichia coli ATCC 25922 by broth microdilution method in presence of polymyxin B nonapeptide; format: functional; method in brief: as §1
# Enterococcus faecalis [16] = experiment: Antimicrobial activity against Enterococcus faecalis ATCC 29212 by broth microdilution method in presence of polymyxin B nonapeptide; format: functional; method in brief: as §1
# Enterococcus faecium [17] = experiment: Antimicrobial activity against Enterococcus faecium OC3312 by broth microdilution method in presence of polymyxin B nonapeptide; format: functional; method in brief: as §1
# Staphylococcus aureus [18] = experiment: Antimicrobial activity against Staphylococcus aureus ATCC 29213 by broth microdilution method in presence of polymyxin B nonapeptide; format: functional; method in brief: as §1
# Staphylococcus aureus [19] = experiment: Antimicrobial activity against methicillin-resistant Staphylococcus aureus OC3726 by broth microdilution method in presence of polymyxin B nonapeptide; format: functional
# Method in brief: (§3)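 CLSI broth microdilution MIC run in the presence of polymyxin B nonapeptide (PMBN) at 2 μg/ml as a permeabilizer.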
# Staphylococcus aureus [20] = experiment: Antimicrobial activity against methicillin-resistant Staphylococcus aureus OC2878 by broth microdilution method in presence of polymyxin B nonapeptide; format: functional; method in brief: as §3
# Staphylococcus aureus [21] = experiment: Antimicrobial activity against Staphylococcus aureus OC4172 by broth microdilution method in presence of polymyxin B nonapeptide; format: functional; method in brief: as §1
# Escherichia coli [22] = experiment: Antimicrobial activity against LPS-deffective Escherichia coli OC2530 assessed as cell lysis at 2 times MIC by light microscopy; format: functional, organism-based
# Method in brief: (§4)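 Cells were fixed on a glass slide under a coverslip and viewed by light microscopy at ×100/×1.25 oil immersion. Representative images were taken.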
# Escherichia coli [23] = experiment: Antimicrobial activity against LPS-deffective Escherichia coli OC2530 assessed as cell lysis at 4 times MIC by light microscopy; format: functional, organism-based; method in brief: as §4
# Escherichia coli [24] = experiment: Antimicrobial activity against LPS-deffective Escherichia coli OC2530 assessed as growth inhibition at MIC by light microscopy; format: functional, organism-based
# Escherichia coli [25] = experiment: Antimicrobial activity against LPS-deffective Escherichia coli OC2530 at 0.5 times MIC by light microscopy relative to control; format: functional, organism-based; method in brief: as §4
smiles,measurement,setting,value
COc1ccc2nc(OC)c([C@@H](c3ccccc3)[C@](O)(CCN(C)C)c3ccccc3)cc2c1,IC50,[1],24 µM
same,MIC,Escherichia coli [2],8 µg/mL
same,MIC,Escherichia coli [3],> 32 µg/mL
same,MIC,Escherichia coli [4],> 32 µg/mL
same,MIC,Escherichia coli [5],> 32 µg/mL
same,MIC,Enterococcus faecalis [6],> 32 µg/mL
same,MIC,Enterococcus faecium [7],> 32 µg/mL
same,MIC,Staphylococcus aureus [8],> 32 µg/mL
same,MIC,Staphylococcus aureus [9],> 32 µg/mL
same,MIC,Staphylococcus aureus [10],> 32 µg/mL
same,MIC,Staphylococcus aureus [11],> 32 µg/mL
same,MIC,Escherichia coli [12],2 µg/mL
same,MIC,Escherichia coli [13],4 µg/mL
same,MIC,Escherichia coli [14],8 µg/mL
same,MIC,Escherichia coli [15],8 µg/mL
same,MIC,Enterococcus faecalis [16],> 32 µg/mL
same,MIC,Enterococcus faecium [17],> 32 µg/mL
same,MIC,Staphylococcus aureus [18],> 32 µg/mL
same,MIC,Staphylococcus aureus [19],> 32 µg/mL
same,MIC,Staphylococcus aureus [20],> 32 µg/mL
same,MIC,Staphylococcus aureus [21],> 32 µg/mL
same,Activity,Escherichia coli [22],Active
same,Activity,Escherichia coli [23],Active
same,Activity,Escherichia coli [24],Active
same,Activity,Escherichia coli [25],inactive
